Activity calls are given as the source filed them. The calls are words filed in the database; no cut-off is given here.
Columns and labels:
[1] = target: T1, Aldo-keto reductase family 1 member C3 (Homo sapiens) (UniProt P42330); assay: Inhibition of AKR1C3 in human 22Rv1 cells assessed as potentiation of abiraterone-induced of ROS generation at 10 uM by DCFH-DA dye based flow cytometric analysis; assay type: cell-based; details: CWR22R
T1 sequence (whole entry): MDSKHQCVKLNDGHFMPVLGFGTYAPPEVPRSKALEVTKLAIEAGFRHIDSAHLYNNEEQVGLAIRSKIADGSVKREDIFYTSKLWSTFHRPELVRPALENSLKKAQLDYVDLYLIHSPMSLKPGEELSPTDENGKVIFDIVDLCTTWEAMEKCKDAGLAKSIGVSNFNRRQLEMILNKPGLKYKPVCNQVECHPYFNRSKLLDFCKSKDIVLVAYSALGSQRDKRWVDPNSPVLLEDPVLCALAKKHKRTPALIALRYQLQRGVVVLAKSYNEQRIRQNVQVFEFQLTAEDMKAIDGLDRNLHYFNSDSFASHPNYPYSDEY
Summary of the method: (§1)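 22Rv1 cells exposed 3 h to 10 μM inhibitor and/or abiraterone, or 50 μM enzalutamide; intracellular ROS by flow cytometry as DCF-positive cells, percent of vehicle control.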

[2] = target: T1, Aldo-keto reductase family 1 member C3 (Homo sapiens); assay: Inhibition of AKR1C3 in human 22Rv1 cells assessed as as reduction in finasteride-induced metabolism of 4AD into testosterone at 10 to 20 uM pre-incubated for 2 hrs in presence of finasteride before 4AD addition for 24 hrs by EIA; assay type: cell-based; details: CWR22R
Summary of the method: (§2)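 22Rv1 cells pretreated 2 h with or without 2 μM finasteride and/or inhibitor, then cultured 24 h with 100 nM 4AD; testosterone in cell extracts quantified by EIA and expressed as percent of finasteride-free control.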

[3] = target: T1, Aldo-keto reductase family 1 member C3 (Homo sapiens); assay: Inhibition of AKR1C3 in human 22Rv1 cells assessed as potentiation of abiraterone-induced apoptosis by measuring reduction in BCl2 level at 10 uM pre-incubated for 2 hrs before addition of pregnenolone for 24 hrs by Western blot analysis; assay type: cell-based; details: CWR22R
[4] = system: CWR22R; assay: Effect on steroid 5alpha-reductase in human 22Rv1 cells assessed as effect on metabolism of 4AD into testosterone at 10 to 20 uM pre-incubated for 2 hrs before 4AD addition for 24 hrs by EIA; assay type: cell-based; summary of the method: as §2
[5] = system: PC-3; details: Homo sapiens, at 10 µM
[6] = target: T1, Aldo-keto reductase family 1 member C3 (Homo sapiens); assay: Inhibition of AKR1C3 in human 22Rv1 cells assessed as as reduction in TMPRSS2 mRNA expression at 10 to 20 uM pre-incubated for 2 hrs before pregnenolone stimulation for 24 hrs by RT-qPCR analysis; assay type: cell-based; details: CWR22R
Summary of the method: (§3)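 22Rv1 cells pretreated 2 h with test agents, then stimulated 24 h with 20 nM pregnenolone; AR, TMPRSS2 and PSA mRNA measured by RT-qPCR, given as ratio to pregnenolone-free control.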

[7] = target: T1, Aldo-keto reductase family 1 member C3 (Homo sapiens); assay: Inhibition of AKR1C3 in human 22Rv1 cells assessed as potentiation of enzalutamide-induced of ROS generation at 10 uM by DCFH-DA dye based flow cytometric analysis; assay type: cell-based; details: CWR22R; summary of the method: as §1
[8] = target: T1, Aldo-keto reductase family 1 member C3 (Homo sapiens); assay: Inhibition of AKR1C3 in human 22Rv1 cells assessed as potentiation of enzalutamide-induced apoptosis by measuring increase in cleaved caspase-3 level at 10 uM pre-incubated for 2 hrs before addition of pregnenolone for 24 hrs by Western blot analysis; assay type: cell-based; details: CWR22R
Summary of the method: (§4)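 Apoptotic markers in 22Rv1: 2 h pretreatment with or without 10 μM inhibitor and/or 50 μM enzalutamide, then 24 h 20 nM pregnenolone; Bax/Bcl-2 ratio as percent of control; cleaved caspase-3 also by immunofluorescence with DAPI.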

[9] = target: T1, Aldo-keto reductase family 1 member C3 (Homo sapiens); assay: Inhibition of AKR1C3 in human 22Rv1 cells assessed as potentiation of enzalutamide-induced apoptosis by measuring increase in Bax level at 10 uM pre-incubated for 2 hrs before addition of pregnenolone for 24 hrs by Western blot analysis; assay type: cell-based; details: CWR22R; summary of the method: as §4
[10] = target: T1, Aldo-keto reductase family 1 member C3 (Homo sapiens); assay: Inhibition of AKR1C3 in human 22Rv1 cells assessed as induction of ROS generation at 10 uM by DCFH-DA dye based flow cytometric analysis; assay type: cell-based; details: CWR22R; summary of the method: as §1
[11] = target: T1, Aldo-keto reductase family 1 member C3 (Homo sapiens); assay: Inhibition of AKR1C3 in human 22Rv1 cells assessed as as reduction in PSA mRNA expression at 10 to 20 uM pre-incubated for 2 hrs before pregnenolone stimulation for 24 hrs by RT-qPCR analysis; assay type: cell-based; details: CWR22R; summary of the method: as §3
[12] = target: T1, Aldo-keto reductase family 1 member C3 (Homo sapiens); assay: Inhibition of AKR1C3 in human 22Rv1 cells assessed as potentiation of enzalutamide-induced apoptosis by measuring reduction in BCl2 level at 10 uM pre-incubated for 2 hrs before addition of pregnenolone for 24 hrs by Western blot analysis; assay type: cell-based; details: CWR22R; summary of the method: as §4
[13] = target: T1, Aldo-keto reductase family 1 member C3 (Homo sapiens); assay: Inhibition of AKR1C3 in human 22Rv1 cells assessed as potentiation of abiraterone-induced apoptosis by measuring increase in cleaved PARP level at 10 uM pre-incubated for 2 hrs before addition of pregnenolone for 24 hrs by Western blot analysis; assay type: cell-based; details: CWR22R
[14] = system: CWR22R; assay: Inhibition of pregnenolone-induced cell proliferation of human 22Rv1 cells at 10 to 20 uM pre-incubated for 2 hrs before pregnenolone stimulation for 72 hrs by alamar blue assay; assay type: functional, cell-based
Summary of the method: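 22Rv1 cells (AKR1C3- and AR-expressing) pretreated 2 h with agents, then cultured 72 h with 20 nM pregnenolone; viable cell number given as percent of pregnenolone-free control.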

[15] = target: T1, Aldo-keto reductase family 1 member C3 (Homo sapiens); assay: Inhibition of AKR1C3 in human 22Rv1 cells assessed as as reduction in AR mRNA expression at 10 to 20 uM pre-incubated for 2 hrs before pregnenolone stimulation for 24 hrs by RT-qPCR analysis; assay type: cell-based; details: CWR22R; summary of the method: as §3
[16] = system: LNCaP; assay: Inhibition of pregnenolone-induced cell proliferation of human LNCAP cells at 10 to 20 uM incubated for 72 hrs by alamar blue assay; assay type: functional, cell-based
Summary of the method: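 LNCaP and androgen-low-sensitive LNCaP-E9 cells pretreated 2 h with inhibitor, then 72 h with 20 nM pregnenolone; viable cells expressed as percent of untreated LNCaP control.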

[17] = target: T1, Aldo-keto reductase family 1 member C3 (Homo sapiens); assay: Inhibition of AKR1C3 in human 22Rv1 cells assessed as potentiation of abiraterone-induced apoptosis by measuring increase in cleaved caspase-3 level at 10 uM pre-incubated for 2 hrs before addition of pregnenolone for 24 hrs by Western blot analysis; assay type: cell-based; details: CWR22R
[18] = system: CWR22R; assay: Induction of apoptosis in human 22Rv1 cells assessed as increase in cleaved PARP level at 10 uM pre-incubated for 2 hrs before addition of pregnenolone for 24 hrs by Western blot analysis; assay type: functional, cell-based; summary of the method: as §4
[19] = target: T1, Aldo-keto reductase family 1 member C3 (Homo sapiens); assay: Inhibition of AKR1C3 in human 22Rv1 cells assessed as potentiation of enzalutamide-induced apoptosis by measuring increase in DNA fragmentation at 10 uM pre-incubated for 2 hrs before addition of pregnenolone for 24 hrs by ethidium bromide staining based DNA agarose gel electrophores method; assay type: cell-based; details: CWR22R
[20] = system: CWR22R; assay: Induction of apoptosis in human 22Rv1 cells assessed as increase in DNA fragmentation at 10 uM pre-incubated for 2 hrs before addition of pregnenolone for 24 hrs by ethidium bromide staining based DNA agarose gel electrophores method; assay type: functional, cell-based
[21] = system: CWR22R; assay: Inhibition of pregnenolone-induced cell cell cycle changes in human 22Rv1 cells assessed as increase in G0/GG1 phase accumulation at 10 uM pre-incubated for 2 hrs before pregnenolone stimulation for 24 hrs by propidium iodide staining based flow cytometry; assay type: functional
Summary of the method: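 Cell cycle in 22Rv1: 2 h pretreatment with or without 10 μM inhibitor, then 24 h with 20 nM pregnenolone; G0/G1, S and G2/M fractions determined by flow cytometry.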

[22] = system: CWR22R; assay: Induction of apoptosis in human 22Rv1 cells assessed as increase in cleaved caspase-3 level at 10 uM pre-incubated for 2 hrs before addition of pregnenolone for 24 hrs by Western blot analysis; assay type: functional, cell-based; summary of the method: as §4

| SMILES | inhibition [1] | inhibition [2] | inhibition [3] | Activity [4] | inhibition [5] | inhibition [6] | inhibition [7] | inhibition [8] | inhibition [9] | inhibition [10] | inhibition [11] | inhibition [12] | inhibition [13] | inhibition [14] | inhibition [15] | inhibition [16] | inhibition [17] | Activity [18] | inhibition [19] | Activity [20] | also measured |
| --- | --- | --- | --- | --- | --- | --- | --- | --- | --- | --- | --- | --- | --- | --- | --- | --- | --- | --- | --- | --- | --- |
| N=c1oc2c(O)cccc2cc1C(=O)Nc1ccc(F)cc1 | Active | Active | Active | inactive | Active | Active | Active | Active | Active | Active | Active | Active | Active | Active | Active | Active | Active | Active | Active | Active | inhibition [21]: Active; Activity [22]: Active |
| Cc1ccc(NC(=O)c2cc3cccc(O)c3oc2=N)cc1 | Active | Active | Active | inactive | Active | Active | Active | Active | Active | Active | Active | Active | Active | Active | Active | Active | Active | Active | Active | Active | inhibition [21]: Active; Activity [22]: Active |

From ChEMBL document CHEMBL4619820, “Development of Novel AKR1C3 Inhibitors as New Potential Treatment for Castration-Resistant Prostate Cancer” (J Med Chem, 2020)
